Experimental data taken from paper PMC8994735 (Targeted Oncology, 2021).
Like-named read-outs stand apart in the source and are kept apart here.

System: East Asian patients with advanced nonhematologic malignancies
Format: in vivo, human
Method in brief: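 AEs were graded by NCI CTCAE v4.03 in all patients receiving ≥ 1 oral dose, given once daily or once weekly in 28-day cycles for up to 12 months. Follow-up lasted 30 days after the last dose. Entry required ECOG 0–1, fasting glucose ≤ 130 mg/dL and triglycerides ≤ 300 mg/dL. Summaries were descriptive.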

[1] = QD dose escalation 2 mg (n = 3)
[2] = QD dose escalation 3 mg (n = 6)
[3] = QD dose escalation 4 mg (n = 7)
[4] = QD dose escalation + expansion 3 mg (n = 12)

`CC(C)n1nc(-c2ccc3oc(N)nc3c2)c2c(N)ncnc21` [sapanisertib] was tested, and the Tolerability (East Asian patients, QD and QW) was “generally well-tolerated”, the AE decreased appetite (QD arm) was 50% and the AE nausea (QD arm) was 50%. The “Treatment-related AE decreased appetite” value (QD arm) was 45%, the “Treatment-related AE nausea” value (QD arm) was 50% and the “Discontinued treatment due to AEs” value (QD arm (myocardial infarction, diarrhea and gastrointestinal inflammation, rash maculo-papular)) was “three”. For the same molecule, the “AEs resulting in discontinuation” value [1] was 1 (33) n (%), the “AEs resulting in dose interruption” value [1] was 1 (33) n (%) and the “AEs resulting in dose reduction” value [1] was 0 n (%). The “Any AE” value [1] was 3 (100) n (%), the “Any grade ≥ 3 AE” value [1] was 1 (33) n (%) and the On-study deaths [1] was 0 n (%). The SAEs [1] was 0 n (%), the “Treatment-related AE” value [1] was 3 (100) n (%) and the “Treatment-related SAEs” value [1] was 0 n (%). The “Treatment-related grade ≥ 3 AE” value [1] was 1 (33) n (%), the “AEs resulting in discontinuation” value [2] was 0 n (%) and the “AEs resulting in dose interruption” value [2] was 5 (83) n (%). The “AEs resulting in dose reduction” value [2] was 0 n (%), the “Any AE” value [2] was 6 (100) n (%) and the “Any grade ≥ 3 AE” value [2] was 2 (33) n (%). The On-study deaths [2] was 0 n (%), the SAEs [2] was 2 (33) n (%) and the “Treatment-related AE” value [2] was 6 (100) n (%). For the same molecule, the “Treatment-related SAEs” value [2] was 0 n (%), the “Treatment-related grade ≥ 3 AE” value [2] was 0 n (%) and the “AEs resulting in discontinuation” value [3] was 2 (29) n (%). For the same molecule, the “AEs resulting in dose interruption” value [3] was 6 (86) n (%), the “AEs resulting in dose reduction” value [3] was 3 (43) n (%) and the “Any AE” value [3] was 7 (100) n (%). For the same molecule, the “Any grade ≥ 3 AE” value [3] was 6 (86) n (%), the On-study deaths [3] was 0 n (%) and the SAEs [3] was 3 (43) n (%). For the same molecule, the “Treatment-related AE” value [3] was 7 (100) n (%), the “Treatment-related SAEs” value [3] was 2 (29) n (%) and the “Treatment-related grade ≥ 3 AE” value [3] was 6 (86) n (%). The “AEs resulting in discontinuation” value [4] was 0 n (%), the “AEs resulting in dose interruption” value [4] was 8 (67) n (%) and the “AEs resulting in dose reduction” value [4] was 1 (8) n (%). For the same molecule, the “Any AE” value [4] was 12 (100) n (%), the “Any grade ≥ 3 AE” value [4] was 7 (58) n (%) and the On-study deaths [4] was 0 n (%). The SAEs [4] was 3 (25) n (%), the “Treatment-related AE” value [4] was 12 (100) n (%) and the “Treatment-related SAEs” value [4] was 0 n (%). For the same molecule, the “Treatment-related grade ≥ 3 AE” value [4] was 3 (25) n (%), the “AEs resulting in discontinuation” value (QD dose expansion 3 mg (n = 6)) was 0 n (%) and the “AEs resulting in dose interruption” value (QD dose expansion 3 mg (n = 6)) was 3 (50) n (%). The “AEs resulting in dose reduction” value (QD dose expansion 3 mg (n = 6)) was 1 (17) n (%), the “Any AE” value (QD dose expansion 3 mg (n = 6)) was 6 (100) n (%) and the “Any grade ≥ 3 AE” value (QD dose expansion 3 mg (n = 6)) was 5 (83) n (%). The On-study deaths (QD dose expansion 3 mg (n = 6)) was 0 n (%), the SAEs (QD dose expansion 3 mg (n = 6)) was 1 (17) n (%) and the “Treatment-related AE” value (QD dose expansion 3 mg (n = 6)) was 6 (100) n (%). The “Treatment-related SAEs” value (QD dose expansion 3 mg (n = 6)) was 0 n (%), the “Treatment-related grade ≥ 3 AE” value (QD dose expansion 3 mg (n = 6)) was 3 (50) n (%) and the “AE by preferred term: Abdominal pain” value (QD dosing n = 22) was 3 (14) n (%). The “AE by preferred term: Alanine aminotransferase increased” value (QD dosing n = 22) was 4 (18) n (%), the “AE by preferred term: Anemia” value (QD dosing n = 22) was 5 (23) n (%) and the “AE by preferred term: Aspartate aminotransferase increased” value (QD dosing n = 22) was 6 (27) n (%). The “AE by preferred term: Constipation” value (QD dosing n = 22) was 4 (18) n (%), the “AE by preferred term: Decreased appetite” value (QD dosing n = 22) was 11 (50) n (%) and the “AE by preferred term: Diarrhea” value (QD dosing n = 22) was 2 (9) n (%). For the same molecule, the “AE by preferred term: Erythema” value (QD dosing n = 22) was 2 (9) n (%), the “AE by preferred term: Erythema multiforme” value (QD dosing n = 22) was 2 (9) n (%) and the “AE by preferred term: Fatigue” value (QD dosing n = 22) was 7 (32) n (%). For the same molecule, the “AE by preferred term: Gamma-glutamyltransferase increased” value (QD dosing n = 22) was 2 (9) n (%), the “AE by preferred term: Gastrointestinal inflammation” value (QD dosing n = 22) was 2 (9) n (%) and the “AE by preferred term: Headache” value (QD dosing n = 22) was 2 (9) n (%). The “AE by preferred term: Hyperglycemia” value (QD dosing n = 22) was 9 (41) n (%), the “AE by preferred term: Hypokalemia” value (QD dosing n = 22) was 3 (14) n (%) and the “AE by preferred term: Lymphocyte count decreased” value (QD dosing n = 22) was 4 (18) n (%). The “AE by preferred term: Nausea” value (QD dosing n = 22) was 11 (50) n (%), the “AE by preferred term: Neutrophil count decreased” value (QD dosing n = 22) was 2 (9) n (%) and the “AE by preferred term: Platelet count decreased” value (QD dosing n = 22) was 6 (27) n (%). The “AE by preferred term: Pruritus” value (QD dosing n = 22) was 2 (9) n (%), the “AE by preferred term: Pyrexia” value (QD dosing n = 22) was 4 (18) n (%) and the “AE by preferred term: Rash erythematous” value (QD dosing n = 22) was 2 (9) n (%). For the same molecule, the “AE by preferred term: Rash maculo-papular” value (QD dosing n = 22) was 5 (23) n (%), the “AE by preferred term: Rash pustular” value (QD dosing n = 22) was 2 (9) n (%) and the “AE by preferred term: Stomatitis” value (QD dosing n = 22) was 14 (64) n (%). The “AE by preferred term: Urticaria” value (QD dosing n = 22) was 3 (14) n (%), the “AE by preferred term: Vomiting” value (QD dosing n = 22) was 5 (23) n (%) and the “AE by preferred term: Weight decreased” value (QD dosing n = 22) was 7 (32) n (%). For the same molecule, the “AE by preferred term: White blood cell count decreased” value (QD dosing n = 22) was 4 (18) n (%), the “Grade ≥ 3 AE: Acute myocardial infarction” value (QD dosing n = 22) was 1 (5) n (%) and the “Grade ≥ 3 AE: Aspartate aminotransferase increased” value (QD dosing n = 22) was 1 (5) n (%). For the same molecule, the “Grade ≥ 3 AE: Blood creatine phosphokinase increased” value (QD dosing n = 22) was 1 (5) n (%), the “Grade ≥ 3 AE: Decreased appetite” value (QD dosing n = 22) was 1 (5) n (%) and the “Grade ≥ 3 AE: Diarrhea” value (QD dosing n = 22) was 1 (5) n (%). For the same molecule, the “Grade ≥ 3 AE: Gamma-glutamyltransferase increased” value (QD dosing n = 22) was 1 (5) n (%), the “Grade ≥ 3 AE: Gastrointestinal inflammation” value (QD dosing n = 22) was 1 (5) n (%) and the “Grade ≥ 3 AE: Genital herpes” value (QD dosing n = 22) was 1 (5) n (%). For the same molecule, the “Grade ≥ 3 AE: Gingivitis” value (QD dosing n = 22) was 1 (5) n (%), the “Grade ≥ 3 AE: Jaundice cholestatic” value (QD dosing n = 22) was 1 (5) n (%) and the “Grade ≥ 3 AE: Lymphocyte count decreased” value (QD dosing n = 22) was 2 (9) n (%). The “Grade ≥ 3 AE: Nausea” value (QD dosing n = 22) was 2 (9) n (%), the “Grade ≥ 3 AE: Neutrophil count decreased” value (QD dosing n = 22) was 1 (5) n (%) and the “Grade ≥ 3 AE: Platelet count decreased” value (QD dosing n = 22) was 1 (5) n (%). For the same molecule, the “Grade ≥ 3 AE: Post herpetic neuralgia” value (QD dosing n = 22) was 1 (5) n (%), the “Grade ≥ 3 AE: Pruritus” value (QD dosing n = 22) was 1 (5) n (%) and the “Grade ≥ 3 AE: Rash maculo-papular” value (QD dosing n = 22) was 2 (9) n (%). For the same molecule, the “Grade ≥ 3 AE: Rash pustular” value (QD dosing n = 22) was 1 (5) n (%), the “Grade ≥ 3 AE: Renal impairment” value (QD dosing n = 22) was 1 (5) n (%) and the “Grade ≥ 3 AE: Sepsis” value (QD dosing n = 22) was 1 (5) n (%). For the same molecule, the “Grade ≥ 3 AE: Stomatitis” value (QD dosing n = 22) was 2 (9) n (%), the “Grade ≥ 3 AE: Urticaria” value (QD dosing n = 22) was 1 (5) n (%) and the “Grade ≥ 3 AE: White blood cell count decreased” value (QD dosing n = 22) was 1 (5) n (%). For the same molecule, the “Patients with ≥ 1 grade 3 or higher AE” value (QD dosing n = 22) was 14 (64) n (%), the “AEs resulting in discontinuation” value (QD total (n = 22)) was 3 (14) n (%) and the “AEs resulting in dose interruption” value (QD total (n = 22)) was 15 (68) n (%). The “AEs resulting in dose reduction” value (QD total (n = 22)) was 4 (18) n (%), the “Any AE” value (QD total (n = 22)) was 22 (100) n (%) and the “Any grade ≥ 3 AE” value (QD total (n = 22)) was 14 (64) n (%). For the same molecule, the On-study deaths (QD total (n = 22)) was 0 n (%), the SAEs (QD total (n = 22)) was 6 (27) n (%) and the “Treatment-related AE” value (QD total (n = 22)) was 22 (100) n (%). The “Treatment-related SAEs” value (QD total (n = 22)) was 2 (9) n (%), the “Treatment-related grade ≥ 3 AE” value (QD total (n = 22)) was 10 (45) n (%) and the “AE alanine aminotransferase increased” value (QW arm) was 50%. The “AE aspartate aminotransferase increased” value (QW arm) was 50%, the “AE blood alkaline phosphatase increased” value (QW arm) was 67% and the AE decreased appetite (QW arm) was 50%. It also gave an AE hyperglycemia (QW arm) of 67%, an AE nausea (QW arm) of 100% and an AE stomatitis (QW arm) of 33%. For the same molecule, the AE weight decreased (QW arm) was 50%.
